Reference: ChEMBL document CHEMBL4346727, “Synthesis and pharmacological evaluation of novel N-Mannich bases derived from 5,5-diphenyl and 5,5-di(propan-2-yl)imidazolidine-2,4-dione core” (Bioorg Med Chem Lett, 2019)
Active and inactive are the calls of the source. Unless noted, the calls are words filed in the database; no cut-off is given here.

How the values were obtained:
[1] = Neurotoxicity in CD1 mouse at 50 mg/kg, ip measured after 1 hr by rotarod test; details: in vivo
[2] = test system: Rattus norvegicus; experiment: Anticonvulsant activity in Sprague-Dawley rat assessed as protection against 150 mA current-induced seizure at 30 mg/kg, po measured after 4 hrs by maximal electroshock seizure test; assay type: functional, organism-based
In short: (§1)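 Rats received 30 mg/kg orally and were given maximal electroshock at 0.25, 0.5, 1, 2, 4 and 6 h. Read-out is the number of rats protected out of four.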

[3] = Neurotoxicity in CD1 mouse at 300 mg/kg, ip and measured after 0.5 hrs by rotarod test; assay type: toxicity, organism-based; details: in vivo
In short: (§2)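 Mice dosed intraperitoneally at 30, 100 and 300 mg/kg, then tested on the rotarod at 0.5 h and 4 h. The value recorded is the minimum dose at which neurotoxicity appeared. A dash means no neurotoxicity at the top dose of 300 mg/kg.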

[4] = Neurotoxicity in CD1 mouse at 300 mg/kg, ip and measured after 4 hrs hrs by rotarod test; assay type: toxicity, organism-based; details: in vivo
In short: as §2

[5] = Neurotoxicity in CD1 mouse at 50 mg/kg, ip measured after 15 mins by rotarod test; details: in vivo, 0.25 h
[6] = Neurotoxicity in Sprague-Dawley rat at 30 mg/kg, po measured after 15 mins by rotarod test; assay type: toxicity, organism-based; details: in vivo, 0.25 h
In short: (§3)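 Rats given one oral dose of 30 mg/kg and tested on the rotarod at 0.25, 0.5, 1, 2, 4 and 6 h.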

[7] = Neurotoxicity in Sprague-Dawley rat at 30 mg/kg, po measured after 1 hr by rotarod test; assay type: toxicity, organism-based; details: in vivo
In short: as §3

[8] = Neurotoxicity in Sprague-Dawley rat at 30 mg/kg, po measured after 4 hr by rotarod test; assay type: toxicity, organism-based; details: in vivo
In short: as §3

[9] = test system: Mus musculus; experiment: Anticonvulsant activity in CD1 mouse assessed as protection against subcutaneous pentylenetetrazole-induced seizures at 300 mg/kg, ip and measured after 0.5 hrs; assay type: functional, organism-based
In short: (§4)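 Mice were screened after intraperitoneal doses of 30, 100 and 300 mg/kg in the maximal electroshock and subcutaneous pentylenetetrazole tests, examined at 0.5 and 4 h. The value recorded is the minimum dose showing activity. No activity up to 300 mg/kg is scored as absent.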

[10] = test system: Rattus norvegicus; experiment: Anticonvulsant activity in Sprague-Dawley rat assessed as protection against 150 mA current-induced seizure at 30 mg/kg, po measured after 30 mins by maximal electroshock seizure test; assay type: functional, organism-based
In short: as §1

[11] = Neurotoxicity in CD1 mouse at 50 mg/kg, ip measured after 2 hrs by rotarod test; details: in vivo
[12] = test system: Rattus norvegicus; experiment: Anticonvulsant activity in Sprague-Dawley rat assessed as protection against 150 mA current-induced seizure at 30 mg/kg, po measured after 15 mins by maximal electroshock seizure test; assay type: functional, organism-based
In short: as §1

[13] = Neurotoxicity in CD1 mouse at 50 mg/kg, ip measured after 4 hrs by rotarod test; details: in vivo
[14] = Neurotoxicity in CD1 mouse at 50 mg/kg, ip measured after 30 mins by rotarod test; details: in vivo, 0.5 h
[15] = test system: Mus musculus; experiment: Anticonvulsant activity in ip dosed CD1 mouse assessed as protection against 50 mA current-induced seizure and measured after 0.5 hrs by maximal electroshock seizure test; assay type: functional; details: read-out: MED
In short: as §4

[16] = Neurotoxicity in Sprague-Dawley rat at 30 mg/kg, po measured after 30 mins by rotarod test; assay type: toxicity, organism-based; details: in vivo, 0.5 h
In short: as §3

[17] = test system: Mus musculus; experiment: Anticonvulsant activity in CD1 mouse assessed as protection against 32 mA current-induced seizure at 50 mg/kg, ip measured after 4 hrs by 6 Hz psychomotor seizure test
[18] = Neurotoxicity in Sprague-Dawley rat at 30 mg/kg, po measured after 2 hr by rotarod test; assay type: toxicity, organism-based; details: in vivo
In short: as §3

[19] = test system: Mus musculus; experiment: Anticonvulsant activity in ip dosed CD1 mouse assessed as protection against 50 mA current-induced seizure and measured after 4 hrs by maximal electroshock seizure test; assay type: functional; details: read-out: MED
In short: as §4

[20] = test system: Mus musculus; experiment: Anticonvulsant activity in CD1 mouse assessed as protection against subcutaneous pentylenetetrazole-induced seizures at 300 mg/kg, ip and measured after 4 hrs; assay type: functional, organism-based
In short: as §4

[21] = Neurotoxicity in ip dosed CD1 mouse and measured after 0.5 hrs by rotarod test; assay type: toxicity, organism-based; details: in vivo
In short: as §2

[22] = Protection index, ratio of TD50 for neurotoxicity in ip dosed CD1 mouse by rotarod test to ED50 for anticonvulsant activity in ip dosed CD1 mouse model of subcutaneous PTZ-induced seizures; assay type: toxicity, organism-based; details: in vivo, read-out: Ratio TD50/ED50
[23] = Neurotoxicity in ip dosed CD1 mouse assessed as time to peak effect by rotarod test; assay type: toxicity, organism-based; details: in vivo
[24] = test system: Mus musculus; experiment: Anticonvulsant activity in ip dosed CD1 mouse assessed as time to peak effect on protection against 50 mA current-induced seizures; assay type: functional
In short: (§5)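 Median effective doses were quantified in the maximal electroshock, subcutaneous pentylenetetrazole and 6 Hz tests after intraperitoneal dosing in mice or oral dosing in rats, at the time of peak effect. ED50 values are reported with ranges in parentheses.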

[25] = test system: Mus musculus; experiment: Anticonvulsant activity in ip dosed CD1 mouse assessed as time to peak effect on protection against subcutaneous pentylenetetrazole-induced seizures; assay type: functional
In short: as §5

[26] = test system: Mus musculus; experiment: Anticonvulsant activity in ip dosed CD1 mouse assessed as protection against subcutaneous pentylenetetrazole-induced seizures; assay type: functional
In short: as §5

[27] = test system: Mus musculus; experiment: Anticonvulsant activity in ip dosed CD1 mouse assessed as protection against subcutaneous pentylenetetrazole-induced seizures and measured after 4 hrs; assay type: functional; details: CD1, 4 h, read-out: MED
In short: as §4

[28] = test system: Mus musculus; experiment: Anticonvulsant activity in CD1 mouse assessed as protection against 50 mA current-induced seizure at 300 mg/kg, ip and measured after 0.5 hrs by maximal electroshock seizure test; assay type: functional, organism-based
In short: as §4

[29] = test system: Mus musculus; experiment: Potency index, ratio of phenytoin ED50 to compound ED50 for anticonvulsant activity protection against subcutaneous pentylenetetrazole-induced seizures in ip dosed CD1 mouse; assay type: functional
[30] = test system: Mus musculus; experiment: Anticonvulsant activity in CD1 mouse assessed as protection against 50 mA current-induced seizure at 300 mg/kg, ip and measured after 4 hrs by maximal electroshock seizure test; assay type: functional, organism-based
In short: as §4

[31] = test system: Mus musculus; experiment: Anticonvulsant activity in ip dosed CD1 mouse assessed as time to peak effect on protection against 32 mA current-induced seizure by 6 Hz psychomotor seizure test; assay type: functional
In short: as §5

[32] = Neurotoxicity in ip dosed CD1 mouse model by rotarod test; assay type: toxicity, organism-based; details: in vivo
[33] = Neurotoxicity in Sprague-Dawley rat at 30 mg/kg, po measured after 6 hrs hr by rotarod test; assay type: toxicity, organism-based; details: in vivo
In short: as §3

[34] = test system: Rattus norvegicus; experiment: Anticonvulsant activity in Sprague-Dawley rat assessed as protection against 150 mA current-induced seizure at 30 mg/kg, po measured after 2 hrs by maximal electroshock seizure test; assay type: functional, organism-based
In short: as §1

[35] = test system: Rattus norvegicus; experiment: Anticonvulsant activity in Sprague-Dawley rat assessed as protection against 150 mA current-induced seizure at 30 mg/kg, po measured after 1 hr by maximal electroshock seizure test; assay type: functional, organism-based
In short: as §1

[36] = Protection index, ratio of TD50 for neurotoxicity in ip dosed CD1 mouse by rotarod test to ED50 for anticonvulsant activity in ip dosed CD1 mouse by maximal electroshock seizure test; assay type: toxicity, organism-based; details: in vivo, read-out: Ratio TD50/ED50
[37] = test system: Mus musculus; experiment: Anticonvulsant activity in ip dosed CD1 mouse assessed as protection against 32 mA current-induced seizure by 6 Hz psychomotor seizure test; assay type: functional
In short: as §5

[38] = test system: Rattus norvegicus; experiment: Anticonvulsant activity in po dosed Sprague-Dawley rat assessed as time to peak effect on protection against 32 mA current-induced seizure by 6 Hz psychomotor seizure test; assay type: functional
[39] = test system: Rattus norvegicus; experiment: Anticonvulsant activity in po dosed Sprague-Dawley rat assessed as protection against subcutaneous pentylenetetrazole-induced seizures; assay type: functional
[40] = test system: Rattus norvegicus; experiment: Anticonvulsant activity in po dosed Sprague-Dawley rat assessed as time to peak effect on protection against 150 mA current-induced seizures; assay type: functional
In short: as §5

[41] = Neurotoxicity in po dosed Sprague-Dawley rat assessed as time to peak effect by rotarod test; assay type: toxicity, organism-based; details: in vivo
[42] = Neurotoxicity in ip dosed CD1 mouse and measured after 4 hrs by rotarod test; assay type: toxicity, organism-based; details: in vivo
In short: as §2

[43] = Protection index, ratio of TD50 for neurotoxicity in po dosed Sprague-Dawley rat by rotarod test to ED50 for anticonvulsant activity in po dosed Sprague-Dawley rat by maximal electroshock seizure test; assay type: toxicity, organism-based; details: in vivo, read-out: Ratio TD50/ED50
[44] = Neurotoxicity in po dosed Sprague-Dawley rat model by rotarod test; assay type: toxicity, organism-based; details: in vivo
In short: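 Rats dosed orally; neurotoxicity scored on the rotarod. Screening used a fixed 30 mg/kg, with animals checked at 0.25, 0.5, 1, 2, 4 and 6 h; the reading is the number of four rats showing neurotoxicity. In quantitative runs, a median toxic dose (TD50, mg/kg) was determined after oral dosing at the time of peak effect.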

[45] = test system: Rattus norvegicus; experiment: Anticonvulsant activity in po dosed Sprague-Dawley rat assessed as time to peak effect on protection against subcutaneous pentylenetetrazole-induced seizures; assay type: functional

SMILES | Activity [2] | Activity [3] | Activity [4] | Activity [6] | Activity [7] | Activity [8] | MED [9] | Activity [10] | Activity [12] | minimal effective dose [15] | Activity [16] | Activity [18] | minimal effective dose [19] | Activity [20] | minimal neurotoxic dose [21] | Time [23] | Time [24] | Time [25] | ED50 [26] | Activity [28] | further results
O=C1NC(c2ccccc2)(c2ccccc2)C(=O)N1CN1CCN(CCc2ccccc2)CC1 | inactive | Non-Toxic | Non-Toxic | Non-Toxic | Non-Toxic | Non-Toxic | inactive | Active | inactive | 100 mg/kg | Non-Toxic | Non-Toxic | 30 mg/kg | inactive | – | – | – | – | – | – | Activity [1]: Non-Toxic; Activity [5]: Non-Toxic; Activity [11]: Non-Toxic; Activity [13]: Non-Toxic; Activity [14]: Non-Toxic; Activity [17]: Active
CC(C)C1(C(C)C)NC(=O)N(CN2CCN(CCc3ccccc3)CC2)C1=O | – | – | Non-Toxic | – | – | – | inactive | – | – | – | – | – | – | – | 300 mg/kg | 4 h | 4 h | 4 h | 89.4 mg/kg | inactive | selectivity ratio [22]: > 2.23; minimal effective dose [27]: 100 mg/kg; Ratio ED50 [29]: 5.5; Activity [30]: inactive; Time [31]: 4 h; TD50 [32]: > 200 mg/kg
CC(C)C1(C(C)C)NC(=O)N(CN2CCN(c3ccccc3)CC2)C1=O | inactive | Non-Toxic | Non-Toxic | Non-Toxic | Non-Toxic | Non-Toxic | inactive | inactive | inactive | – | Non-Toxic | Non-Toxic | 300 mg/kg | inactive | – | – | – | – | – | inactive | Activity [33]: Non-Toxic; Activity [34]: inactive; Activity [35]: inactive
O=C1NC(=O)C(c2ccccc2)(c2ccccc2)N1 [PHENYTOIN] | – | – | – | – | – | – | inactive | – | – | 30 mg/kg | – | – | 30 mg/kg | inactive | 100 mg/kg | 1 h | 1 h | 1 h | > 500 mg/kg | – | selectivity ratio [36]: 7.27; ED50 [37]: > 60 mg/kg; Time [38]: 1 h; ED50 [39]: > 500 mg/kg; Time [40]: 1 h; Time [41]: 1 h; MTC [42]: 100 mg/kg; selectivity ratio [43]: > 35.6; TD50 [44]: > 1000 mg/kg; Time [45]: 1 h; Time [31]: 1 h
